Tests used:
[1] = biological target: T1, GLP-1r (Sus scrofa, UniProt A0ACM8QMX0); test: GLP-1r PET imaging with compartmental kinetic analysis; assay type: in vivo, Yucatan mini-pigs; settings: 2-tissue compartment model, mean±SEM
T1 sequence (A0ACM8QMX0 24-463): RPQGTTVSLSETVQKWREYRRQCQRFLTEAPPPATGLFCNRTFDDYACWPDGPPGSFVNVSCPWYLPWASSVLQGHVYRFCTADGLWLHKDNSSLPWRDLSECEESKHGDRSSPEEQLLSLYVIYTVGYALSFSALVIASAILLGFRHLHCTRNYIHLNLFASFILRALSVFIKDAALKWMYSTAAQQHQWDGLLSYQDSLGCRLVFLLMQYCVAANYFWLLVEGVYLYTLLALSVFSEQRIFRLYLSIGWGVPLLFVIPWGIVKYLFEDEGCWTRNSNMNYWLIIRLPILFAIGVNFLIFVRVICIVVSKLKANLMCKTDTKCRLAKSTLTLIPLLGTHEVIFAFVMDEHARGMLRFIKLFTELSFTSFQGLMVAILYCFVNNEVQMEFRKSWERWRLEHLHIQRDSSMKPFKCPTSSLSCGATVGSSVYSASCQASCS
How it was run: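 Adult Yucatan mini-pigs, lean or obese, anesthetized; a 68Ga-labeled GLP-1r agonist radiotracer at 0.2 MBq/kg was given IV over 30 s. A dynamic abdominal PET-CT scan ran for 60 min in 30 frames, either fasted or at euglycemic–hyperinsulinemic clamp plateau (insulin 120 mU kg−1 h−1, 20% glucose). Arterial input came from an external arteriovenous loop gamma detector. Vs came from a 2-tissue compartment fit. Mean±SEM, unpaired t-test.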

[2] = ^68Ga-DOTA PET imaging of visceral blood flow; assay type: in vivo, Yucatan mini-pigs; settings: for K1 (unidirectional transfer rate from blood to tissue): 1-tissue compartment model, mean±SEM
How it was run: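 Visceral perfusion was measured in anesthetized lean and obese Yucatan mini-pigs during the same session, after GLP-1r imaging. 68Ga-DOTA at 1.2 MBq/kg was given IV over 10 s, followed by a dynamic PET of 10 min in 46 frames. Arterial input came from an arteriovenous loop. Images were partial-volume corrected. K1 came from a one-tissue compartment fit. Mean±SEM, unpaired t-test.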

| GLP-1r binding potential (Vs, distribution volume of specific binding) ([1]; duodenum, lean, fasted) [mL/ccm] | GLP-1r binding potential (Vs, distribution volume of specific binding) ([1]; duodenum, lean, insulin (clamp plateau)) [mL/ccm] | GLP-1r binding potential (Vs, distribution volume of specific binding) ([1]; duodenum, obese, fasted) [mL/ccm] | GLP-1r binding potential (Vs, distribution volume of specific binding) ([1]; duodenum, obese, insulin (clamp plateau)) [mL/ccm] | GLP-1r binding potential (Vs, distribution volume of specific binding) ([1]; pancreas, obese, fasted) [mL/ccm] | GLP-1r binding potential (Vs, distribution volume of specific binding) ([1]; subcutaneous fat, lean, fasted) [mL/ccm] | GLP-1r binding potential (Vs, distribution volume of specific binding) ([1]; subcutaneous fat, obese, fasted) [mL/ccm] | GLP-1r binding potential (Vs, distribution volume of specific binding) ([1]; visceral fat, lean, fasted) [mL/ccm] | GLP-1r binding potential (Vs, distribution volume of specific binding) ([1]; visceral fat, obese, fasted) [mL/ccm] | K1 (unidirectional transfer rate from blood to tissue) ([2]; duodenum, lean) [mL ccm^−1 min^−1] | K1 (unidirectional transfer rate from blood to tissue) ([2]; pancreas, obese) [mL ccm^−1 min^−1] | reduction of K1 for the flow-coded images ([2]; pancreatic level, obese versus lean animals) | K1 (unidirectional transfer rate from blood to tissue) ([2]; subcutaneous fat, lean) [mL ccm^−1 min^−1] | K1 (unidirectional transfer rate from blood to tissue) ([2]; subcutaneous fat, obese) [mL ccm^−1 min^−1] | K1 (unidirectional transfer rate from blood to tissue) ([2]; visceral fat, lean) [mL ccm^−1 min^−1] | K1 (unidirectional transfer rate from blood to tissue) ([2]; visceral fat, obese) [mL ccm^−1 min^−1] | Substance |
| --- | --- | --- | --- | --- | --- | --- | --- | --- | --- | --- | --- | --- | --- | --- | --- | --- |
| 3.02±0.20 | 2.62±0.17 | 2.87±0.29 | 2.88±0.25 | 1.49±0.47 | 0.13±0.02 | 0.06±0.02 | 0.44±0.13 | 0.13±0.02 | – | – | – | – | – | – | – | [^68Ga]Ga-DO3A-VS-Cys40-exendin-4 |
| – | – | – | – | – | – | – | – | – | 0.14±0.02 | 0.14±0.05 | about 90% | 0.08±0.03 | 0.01±0.01 | 0.02±0.01 | 0.03±0.01 | ^68Ga-DOTA |
